# Published values pooled from the literature.
# Compare with care: the assays were run in different laboratories.
# Target: Transient receptor potential cation channel subfamily M member 6 (TRPM6, Homo sapiens, UniProt Q9BX84)
Compound,read-out,method,concentration,remaining binding [%]
CCN1CCN(Cc2ccc(C(=O)Nc3ccc(C)c(Oc4ccc5c(c4)CC(=O)N5)c3)cc2C(F)(F)F)CC1,binding,competition with immobilised ligand,1 µM,100
N[C@@H]1CCN(c2nccc(-c3cnn4ncccc34)n2)C1,binding,,1 µM,100
CNCc1ccccc1-c1csc([C@@H](C)Nc2nc(C)nc3cc(OC)c(OC)cc23)c1,cell-free assay,competition with immobilised ligand,1 µM,91
O=C(NCCCN1CCOCC1)c1ccc(Nc2ncc(Cl)c(-c3ccc(Cl)s3)n2)cc1,binding,competition with immobilised ligand,1 µM,100
C[C@@H]1CCN(c2nccc(-c3cnn4ncccc34)n2)C1,binding,,1 µM,91
N#CC1(c2ccccn2)CCN(Cc2cc(C(=O)N3CCCC3)c(=O)n3ccccc23)CC1,cell-free assay,competition with immobilised ligand,1 µM,80
COc1cnc(Nc2cccc(S(N)(=O)=O)c2)nc1N1CCN(c2ccccc2)CC1,binding,competition with immobilised ligand,1 µM,90
CN(CCCC(F)(F)F)c1nccc(-c2cnn3ncccc23)n1,binding,,1 µM,100
CCCCN(CCCC)C(=O)CN1C[C@H](c2cc(OC)c3c(c2)OCO3)[C@@H](C(=O)O)[C@@H]1CC(C)(C)CCC,cell-free assay,competition with immobilised ligand,1 µM,91.6
COc1ccnn2ncc(-c3ccnc(N(C)C)n3)c12,binding,,1 µM,82
O=C(O)[C@H]1[C@H](Cn2nnc3ccccc3c2=O)CC[C@@H]1C(=O)c1ccc(OCCC2CCOCC2)cc1,cell-free assay,competition with immobilised ligand,1 µM,100
CN(c1nccc(-c2cnn3ncccc23)n1)C1CC1,binding,,1 µM,100
O=C(c1ccc(Nc2nccc(-c3cc4ccccc4s3)n2)cc1)N1CCC(N2CCCC2)CC1,binding,competition with immobilised ligand,1 µM,100
C[C@@H](c1ccc(-n2cnc3c(N)ncnc32)cc1)N1CCc2nn(C)c(Cc3ccccc3)c2C1=O,binding,competition with immobilised ligand,0.1 µM,76
O=C(NCC1CCOCC1)c1n[nH]cc1NC(=O)c1c(F)cccc1F,binding,competition with immobilised ligand,1 µM,85
Cc1cnc(Nc2ccc(C(=O)N3CCC(N4CCCC4)CC3)cc2)nc1-c1cc2ccccc2s1,binding,competition with immobilised ligand,1 µM,100
CS(=O)(=O)N1CCCC(NC(=O)[C@H](CCC2CCCCC2)NC(=O)c2ccc(CNC(=O)c3cnc4ccccn34)cc2)C1 (some centres unmarked),cell-free assay,competition with immobilised ligand,0.1 µM,100
CN(C)c1nccc(-c2cnc3ncccn23)n1,binding,,1 µM,75
C[C@H](c1ccc(F)cc1)N(Cc1cccc(C(=O)O)c1)C(=O)c1cnc2ccccc2c1,cell-free assay,competition with immobilised ligand,1 µM,100
COc1ncc2cc3ccccc3nc2c1C#N,cell-free assay,competition with immobilised ligand,5 µM,92
